# Measurements from ChEMBL document CHEMBL4665761, “Optimizing the Benefit/Risk of Acetyl-CoA Carboxylase Inhibitors through Liver Targeting” (J Med Chem, 2020).
# The source made the active and inactive calls. The calls are words filed in the database; no cut-off is given here.
# Tests used:
# [1] = Ratio of drug uptake in Wistar-Hannover rat unbound liver to plasma concentration at 10 mg/kg, po hydrochloride salt form of compound after 6 hrs by LC/MS-MS analysis; assay type: ADME, organism-based; conditions: liver and plasma
# Method in brief: (§1)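 Male Wistar-Hannover rats (n = 2 or 3) dosed orally as a suspension in 0.5% methyl cellulose with 0.1% Tween 80. Plasma and liver sampled 6 h post-dose. Kp is total liver/plasma; Kpu,u uses unbound fractions from equilibrium dialysis of plasma and liver.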
# [2] = Ratio of drug uptake in Wistar-Hannover rat liver to plasma at 10 mg/kg, po hydrochloride salt form of compound after 6 hrs by LC/MS-MS analysis; assay type: ADME, organism-based; conditions: liver and plasma; method in brief: as §1
# [3] = Drug uptake in Wistar-Hannover rat assessed as plasma concentration at 10 mg/kg, po hydrochloride salt form of compound after 6 hrs by LC/MS-MS analysis; assay type: ADME, organism-based
# Method in brief: (§2)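 Male Wistar-Hannover rats, n = 2 or 3, given an oral suspension in 0.5% methyl cellulose with 0.1% Tween 80; one compound was dosed as the HCl salt. Total plasma and liver concentrations were measured 6 h post-dose. Kp = liver/plasma total concentration. Kpu,u uses fu values from equilibrium dialysis.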
# [4] = Drug uptake in Wistar-Hannover rat liver at 10 mg/kg, po using hydrochloride salt form of compound after 6 hrs by LC/MS-MS analysis; assay type: ADME, organism-based; conditions: read-out: Drug uptake; method in brief: as §2
# [5] = Apparent permeability in MCDKII-LE cells at 2 uM incubated for 30 mins; assay type: ADME, cell-based, Canis lupus familiaris, MDCKII-LE; conditions: dog, MDCK
# Method in brief: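 MDCK-LE (low-efflux) cell monolayers with a 30 min pre-incubation. Read-out is apparent passive permeability (Papp, 10^-6 cm/s).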
# Acetyl-CoA carboxylase 1 = Acetyl-CoA carboxylase 1 (Homo sapiens, UniProt Q13085); experiment: Inhibition of recombinant human ACC1 using acetyl coA as substrate incubated for 1 hr by transcreener fluorescence polarization assay
# Method in brief: (§3)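 Recombinant human enzyme, Transcreener assay run per an earlier protocol. IC50 is the geometric mean of at least three replicates, also given as pIC50 ± SD.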
# Acetyl-CoA carboxylase 2 = Acetyl-CoA carboxylase 2 (Homo sapiens, UniProt O00763); experiment: Inhibition of recombinant human ACC2 using acetyl coA as substrate incubated for 1 hr by transcreener fluorescence polarization assay; method in brief: as §3
# [6] = Half life in Wistar-Hannover rat plasma at 1 mg/kg, iv and measured up to 24 hrs by LC/MS-MS analysis; assay type: ADME, organism-based
# Method in brief: (§4)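 Male Wistar-Hannover rats (240–350 g) with jugular vein cannulas, dosed 1 mg/kg IV (2 mL/kg) or PO. IV vehicle was 10% DMSO/90% of 20% sulfobutylether-β-cyclodextrin in water, or 10% DMSO/30% PEG400/60% water. Plasma was analysed by LC-MS/MS. Parameters come from plasma concentration–time data, n = 2: Cmax observed directly, AUC0-24 by the linear trapezoidal rule, CL = IV dose/AUC, Vss = dose/(AUC × elimination rate constant).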
# [7] = Fraction unbound in rat liver by equilibrium dialysis method
# [8] = Octanol-water partition coefficient, logD of compound at pH 7.4 at 0.5 to 2 mg incubated for 1 hr by HPLC based shake-flask method; assay type: physicochemical; conditions: dose 0.5-2 mg
# Method in brief: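 Shake-flask octanol/water partition at pH 7.4.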
# OATP1B1 = target: T1, OATP1B1 (Homo sapiens, UniProt Q9Y6L6); experiment: Substrate activity at human OATP1B1 stably expressed in HEK293 cells assessed as ratio of total to passive cellular uptake at 1 to 3 uM incubated for 0.5 to 4 mins by LC/MS-MS analysis; assay type: ADME, cell-based; conditions: HEK293 cells stably expressing human OATP1B1, dose 1-3 µM, time 0.5-4 min
# T1 sequence (Q9Y6L6 whole entry): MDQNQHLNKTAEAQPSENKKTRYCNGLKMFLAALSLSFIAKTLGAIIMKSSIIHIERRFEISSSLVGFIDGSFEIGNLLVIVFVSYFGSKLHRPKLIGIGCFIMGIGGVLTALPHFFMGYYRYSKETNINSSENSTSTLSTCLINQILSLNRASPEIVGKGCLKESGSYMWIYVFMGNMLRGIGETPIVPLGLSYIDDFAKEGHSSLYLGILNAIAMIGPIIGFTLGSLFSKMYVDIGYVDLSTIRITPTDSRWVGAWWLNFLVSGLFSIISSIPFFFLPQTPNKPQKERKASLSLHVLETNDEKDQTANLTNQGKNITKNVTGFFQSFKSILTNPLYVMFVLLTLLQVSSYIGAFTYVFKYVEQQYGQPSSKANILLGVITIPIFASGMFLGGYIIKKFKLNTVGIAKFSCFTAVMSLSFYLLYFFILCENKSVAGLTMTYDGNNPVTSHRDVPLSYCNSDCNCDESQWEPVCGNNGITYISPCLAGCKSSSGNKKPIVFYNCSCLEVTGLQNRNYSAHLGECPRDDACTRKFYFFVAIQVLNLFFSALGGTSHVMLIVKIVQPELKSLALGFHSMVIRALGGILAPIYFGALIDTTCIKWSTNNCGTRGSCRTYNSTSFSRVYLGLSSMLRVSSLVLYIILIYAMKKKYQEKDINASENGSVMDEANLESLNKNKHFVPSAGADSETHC
# Method in brief: (§5)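 Stably transfected HEK293 cells and wild-type parental cells, cultured to confluency in DMEM with 10% heat-inactivated FBS and 5 µg/mL blasticidin. Uptake at 1–3 µM in HBSS/20 mM HEPES pH 7.4, 37 °C, 0.5–4.0 min. Cells washed in ice-cold buffer, lysed in MeOH, quantified by LC-MS/MS and normalized to protein. Ratio is transfected/parental uptake; >2 denotes substrate.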
# Rattus norvegicus [9] = species: Rattus norvegicus; experiment: Fraction unbound in rat plasma by equilibrium dialysis method
# [10] = AUC (0 to 24 hrs) in Wistar-Hannover rat plasma at 1 mg/kg, iv and measured up to 24 hrs by LC/MS-MS analysis; assay type: ADME, organism-based; parameters: route intravenous, dose 1 mg/kg, time <=24
# Method in brief: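 Male Wistar-Hannover rats (240–350 g) with jugular vein cannulas were given 1 mg/kg IV at 2 mL/kg. Vehicle, depending on compound, was 10% DMSO/90% of 20% sulfobutylether-β-cyclodextrin in water or 10% DMSO/30% PEG400/60% water. AUC0–24 came from plasma concentration–time data by the linear trapezoidal rule, averaged for n = 2. Lower detection limit was 1 ng/mL.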
# [11] = Thermodynamic solubility of the compound at pH 7.4 after 24 hrs; assay type: physicochemical; conditions: buffer, read-out: Therm_solubility
# OATP1B3 = target: T2, OATP1B3 (Homo sapiens, UniProt Q9NPD5); experiment: Substrate activity at human OATP1B3 stably expressed in HEK293 cells assessed as ratio of total to passive cellular uptake at 1 to 3 uM incubated for 0.5 to 4 mins by LC/MS-MS analysis; assay type: ADME, cell-based; conditions: HEK293 cells stably expressing human OATP1B3, dose 1-3 µM, time 0.5-4 min; method in brief: as §5
# T2 sequence (Q9NPD5 whole entry): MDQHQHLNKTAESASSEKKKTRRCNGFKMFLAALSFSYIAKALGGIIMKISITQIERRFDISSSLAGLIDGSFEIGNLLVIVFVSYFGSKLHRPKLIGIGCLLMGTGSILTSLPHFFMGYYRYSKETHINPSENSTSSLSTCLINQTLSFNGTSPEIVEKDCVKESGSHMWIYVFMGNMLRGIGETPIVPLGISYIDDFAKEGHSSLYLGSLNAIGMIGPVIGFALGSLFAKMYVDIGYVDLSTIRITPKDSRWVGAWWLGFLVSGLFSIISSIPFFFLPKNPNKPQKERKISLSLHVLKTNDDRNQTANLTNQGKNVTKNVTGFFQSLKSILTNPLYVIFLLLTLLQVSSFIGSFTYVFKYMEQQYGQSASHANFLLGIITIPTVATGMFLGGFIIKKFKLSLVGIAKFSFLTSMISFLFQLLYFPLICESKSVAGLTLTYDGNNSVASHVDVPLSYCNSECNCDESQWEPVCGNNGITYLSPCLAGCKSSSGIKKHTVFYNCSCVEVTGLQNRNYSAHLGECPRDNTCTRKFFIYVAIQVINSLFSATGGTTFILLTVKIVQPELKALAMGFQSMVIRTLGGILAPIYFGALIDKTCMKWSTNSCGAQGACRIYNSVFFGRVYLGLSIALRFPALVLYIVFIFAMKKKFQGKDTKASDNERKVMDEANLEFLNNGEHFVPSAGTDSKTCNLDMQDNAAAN
# [12] = Thermodynamic solubility of the compound at pH 1.2 after 24 hrs; assay type: physicochemical; conditions: buffer, read-out: Therm_solubility
# [13] = Metabolic intrinsic clearance in human hepatocytes assessed per million cells incubated for 2 hrs; assay type: ADME, cell-based, Hepatocyte; conditions: read-out: CLH
# Method in brief: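 Cryopreserved human hepatocytes incubated for 2 h. In vitro half-lives scaled to intrinsic clearance, expressed per 10^6 cells.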
# [14] = Clearance in Wistar-Hannover rat plasma at 1 mg/kg, iv and measured up to 24 hrs by LC/MS-MS analysis; assay type: ADME, organism-based; method in brief: as §4
# [15] = Thermodynamic solubility of the compound at pH 6.5 after 24 hrs; assay type: physicochemical; conditions: buffer, read-out: Therm_solubility
# [16] = Cmax in Wistar-Hannover rat plasma at 4 mg/kg, po and measured up to 24 hrs by LC/MS-MS analysis; assay type: ADME, organism-based; parameters: route oral, dose 4 mg/kg, time <=24
# [17] = Apparent volume of distribution at steady state in Wistar-Hannover rat plasma at 1 mg/kg, iv and measured up to 24 hrs by LC/MS-MS analysis; assay type: ADME, organism-based; conditions: read-out: Vdss(app); method in brief: as §4
# Rattus norvegicus [18] = experiment: Effect on triglyceride accumulation in po dosed Sprague-Dawley rat high fat dietary model assessed as reduction in triglyceride level after 42 days by XPT clinical analyzer; assay type: functional, organism-based; conditions: time 42.0 day
# Method in brief: (§6)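 High-fat-diet-fed Sprague-Dawley rats dosed orally for 42 days, with chow-fed and vehicle controls, n = 10 per group. Read-out is hepatic triglyceride, reported as mean ± SEM.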
# Homo sapiens = species: Homo sapiens; experiment: Inhibition of ACC (unknown origin) at 100 uM
# Rattus norvegicus [19] = experiment: Inhibition of DNL in po dosed Sprague-Dawley rat assessed as reduction in DNL level in liver pretreated with one hr followed by [14C]-acetate treatment and measured after 1 hr; assay type: functional, organism-based
# Method in brief: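 Sprague-Dawley rats given single oral doses of 0.03–300 mg/kg in 0.5% methyl cellulose vehicle, n = 16 per dose. Read-out is incorporation of 14C-acetate into lipids in liver, bone marrow and lung, measured at 2 h post-dose relative to vehicle. Data are mean ± SEM. EC50 is reported with a 95% confidence interval.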
# Rattus norvegicus [20] = experiment: Effect on triglyceride accumulation in Sprague-Dawley rat high fat dietary model at 10 mg/kg, po assessed as reduction in triglyceride level after 42 days by XPT clinical analyzer; assay type: functional, organism-based; conditions: time 42.0 day; method in brief: as §6
# Chain of Acetyl-CoA carboxylase 2 (O00763 whole entry): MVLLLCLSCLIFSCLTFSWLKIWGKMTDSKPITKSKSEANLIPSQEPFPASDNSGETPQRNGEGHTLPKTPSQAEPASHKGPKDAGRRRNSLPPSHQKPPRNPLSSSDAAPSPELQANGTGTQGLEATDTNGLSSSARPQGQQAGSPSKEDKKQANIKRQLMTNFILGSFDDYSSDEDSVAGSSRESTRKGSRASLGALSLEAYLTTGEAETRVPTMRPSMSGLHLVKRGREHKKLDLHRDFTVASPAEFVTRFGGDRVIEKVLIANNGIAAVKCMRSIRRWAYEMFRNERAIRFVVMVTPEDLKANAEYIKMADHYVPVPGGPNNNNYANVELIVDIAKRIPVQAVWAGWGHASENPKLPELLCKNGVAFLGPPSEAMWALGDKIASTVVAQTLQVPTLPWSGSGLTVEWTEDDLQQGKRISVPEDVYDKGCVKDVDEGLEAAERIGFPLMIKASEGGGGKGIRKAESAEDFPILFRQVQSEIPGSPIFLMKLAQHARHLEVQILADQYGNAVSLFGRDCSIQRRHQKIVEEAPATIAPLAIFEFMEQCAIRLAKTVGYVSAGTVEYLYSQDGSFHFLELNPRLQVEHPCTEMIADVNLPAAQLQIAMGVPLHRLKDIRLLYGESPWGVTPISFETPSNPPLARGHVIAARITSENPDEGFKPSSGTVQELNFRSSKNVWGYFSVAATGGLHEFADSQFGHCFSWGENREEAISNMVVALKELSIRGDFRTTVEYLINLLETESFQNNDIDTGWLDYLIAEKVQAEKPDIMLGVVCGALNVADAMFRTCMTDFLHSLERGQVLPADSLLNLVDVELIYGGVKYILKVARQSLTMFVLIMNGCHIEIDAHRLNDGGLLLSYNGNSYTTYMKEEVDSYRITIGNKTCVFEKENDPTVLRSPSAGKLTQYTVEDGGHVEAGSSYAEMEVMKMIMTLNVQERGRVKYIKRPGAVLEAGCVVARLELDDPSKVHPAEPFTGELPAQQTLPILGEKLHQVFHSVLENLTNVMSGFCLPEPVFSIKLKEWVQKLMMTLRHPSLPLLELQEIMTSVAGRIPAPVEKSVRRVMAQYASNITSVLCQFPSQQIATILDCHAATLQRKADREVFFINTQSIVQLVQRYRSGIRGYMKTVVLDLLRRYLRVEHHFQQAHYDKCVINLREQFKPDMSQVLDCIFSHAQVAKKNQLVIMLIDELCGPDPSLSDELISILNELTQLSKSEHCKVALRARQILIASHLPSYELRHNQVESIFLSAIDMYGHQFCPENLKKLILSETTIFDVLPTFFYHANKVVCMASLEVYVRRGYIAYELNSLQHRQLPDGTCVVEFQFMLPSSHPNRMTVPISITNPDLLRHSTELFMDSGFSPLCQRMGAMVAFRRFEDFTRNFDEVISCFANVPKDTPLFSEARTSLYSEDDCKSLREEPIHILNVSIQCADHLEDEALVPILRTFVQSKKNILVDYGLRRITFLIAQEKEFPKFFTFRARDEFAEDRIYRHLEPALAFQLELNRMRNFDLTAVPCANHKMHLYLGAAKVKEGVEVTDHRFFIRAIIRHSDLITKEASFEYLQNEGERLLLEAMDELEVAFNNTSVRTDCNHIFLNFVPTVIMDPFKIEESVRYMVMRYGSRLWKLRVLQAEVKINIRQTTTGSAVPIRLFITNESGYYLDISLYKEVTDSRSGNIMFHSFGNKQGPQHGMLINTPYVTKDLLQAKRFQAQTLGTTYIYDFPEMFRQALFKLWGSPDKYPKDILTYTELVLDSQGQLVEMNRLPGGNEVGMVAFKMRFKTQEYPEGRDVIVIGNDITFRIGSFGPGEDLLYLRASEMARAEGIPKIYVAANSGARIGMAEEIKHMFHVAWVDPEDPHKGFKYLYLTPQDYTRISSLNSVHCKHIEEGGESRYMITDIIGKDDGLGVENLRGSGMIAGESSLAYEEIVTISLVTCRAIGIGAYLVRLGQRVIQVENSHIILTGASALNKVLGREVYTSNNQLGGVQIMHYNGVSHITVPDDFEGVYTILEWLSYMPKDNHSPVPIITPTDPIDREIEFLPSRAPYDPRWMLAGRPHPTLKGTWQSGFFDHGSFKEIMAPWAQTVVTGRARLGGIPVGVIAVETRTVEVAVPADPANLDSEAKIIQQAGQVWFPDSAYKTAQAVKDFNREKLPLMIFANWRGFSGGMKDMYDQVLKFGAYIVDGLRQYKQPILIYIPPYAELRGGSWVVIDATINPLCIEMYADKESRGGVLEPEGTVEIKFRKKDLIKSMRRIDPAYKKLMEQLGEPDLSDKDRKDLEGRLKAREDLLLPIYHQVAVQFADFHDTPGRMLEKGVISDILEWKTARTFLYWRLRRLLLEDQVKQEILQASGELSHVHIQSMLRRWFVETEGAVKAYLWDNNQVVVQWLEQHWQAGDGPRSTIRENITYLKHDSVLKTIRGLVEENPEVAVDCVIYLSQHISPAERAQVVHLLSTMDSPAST
smiles,measurement,setting,value
CC(C)n1ncc2c1C(=O)CC1(CCN(C(=O)c3cc(-c4ccc(C(=O)O)cc4)nc(N(C)C)c3)CC1)C2.Cl,Kp uu at 6 h,[1],79
same,Kp at 6 h,[2],173
same,concentration at 6 h,[3],57.4 ng/mL
same,concentration at 6 h,[4],9920 ng/mL
Cc1nc2cc(C(=O)N3CCC4(CC3)CC(=O)c3c(c(C(=O)O)nn3C(C)C)C4)ccc2[nH]1,"Papp at 0.5 h, 2 µM",[5],0.5 ×10⁻⁶ cm/s
same,IC50,Acetyl-CoA carboxylase 1,12000 nM
same,IC50,Acetyl-CoA carboxylase 2,1200 nM
CC(C)n1ncc2c1C(=O)CC1(CCN(C(=O)c3cc(-c4ccc(C(=O)O)cc4)nc(N(C)C)c3)CC1)C2,half-life,[6],7.5 h
same,fraction unbound,[7],0.026
same,"Papp at 0.5 h, 2 µM",[5],13 ×10⁻⁶ cm/s
same,logD at 1 h,[8],1.4
same,uptake ratio at up to 3 µM,OATP1B1,2.1
same,fraction unbound,Rattus norvegicus [9],0.057
same,AUC(0-t),[10],519 ng·h/mL
same,solubility thermodynamic at 24 h,[11],13 µM
same,uptake ratio at up to 3 µM,OATP1B3,1.4
same,solubility thermodynamic at 24 h,[12],2 µM
same,hepatocyte CLint,[13],< 3 µL/min/1e6 cells
same,IC50,Acetyl-CoA carboxylase 1,7.7 nM
same,clearance,[14],31.3 mL/min/kg
same,solubility thermodynamic at 24 h,[15],3 µM
same,Cmax,[16],< 1 ng/mL
same,Vd,[17],5.2 L/kg
same,IC50,Acetyl-CoA carboxylase 2,5.6 nM
CC(C)(C)n1cc2c(n1)C(=O)CC1(CCN(C(=O)c3ccc4[nH]nc(C(=O)O)c4c3)CC1)O2,"Papp at 0.5 h, 2 µM",[5],< 0.4 ×10⁻⁶ cm/s
same,IC50,Acetyl-CoA carboxylase 1,130 nM
same,IC50,Acetyl-CoA carboxylase 2,33 nM
CN(C)c1cc(C(=O)N2CCC3(CC2)CC(=O)c2nn(C(C)(C)C)cc2O3)cc(-c2ccc(C(=O)O)cc2)n1,"Papp at 0.5 h, 2 µM",[5],0.5 ×10⁻⁶ cm/s
same,logD at 1 h,[8],0.8
same,hepatocyte CLint,[13],7.5 µL/min/1e6 cells
same,IC50,Acetyl-CoA carboxylase 1,17 nM
same,IC50,Acetyl-CoA carboxylase 2,9.4 nM
CC(C)(C)n1cc2c(n1)C(=O)CC1(CCN(C(=O)c3cccc(-c4ccc(C(=O)O)cc4)c3)CC1)O2,"Papp at 0.5 h, 2 µM",[5],2.5 ×10⁻⁶ cm/s
same,IC50,Acetyl-CoA carboxylase 1,440 nM
same,IC50,Acetyl-CoA carboxylase 2,92 nM
CC(C)(C)n1cc2c(n1)C(=O)CC1(CCN(C(=O)c3cccc(-c4cccc(C(=O)O)c4)c3)CC1)O2,"Papp at 0.5 h, 2 µM",[5],1.3 ×10⁻⁶ cm/s
same,IC50,Acetyl-CoA carboxylase 1,1500 nM
same,IC50,Acetyl-CoA carboxylase 2,200 nM
CC(C)(C)n1cc2c(n1)C(=O)CC1(CCN(C(=O)c3ccnc(-c4ccc(C(=O)O)cc4)c3)CC1)O2,logD at 1 h,[8],-0.4
same,IC50,Acetyl-CoA carboxylase 1,1100 nM
same,IC50,Acetyl-CoA carboxylase 2,190 nM
COc1cc(C(=O)N2CCC3(CC2)CC(=O)c2c(cnn2C(C)C)C3)cc(-c2ccc(C(=O)O)cc2)n1,Activity,Rattus norvegicus [18],Dose-dependent effect
same,inhibition,Homo sapiens,inactive
same,inhibition,Rattus norvegicus [19],Dose-dependent effect
same,Activity,Rattus norvegicus [20],Active
